Where “and” joins values, the source holds several entries; their conditions need not be identical. Identical values can stand only once. Calls of active or inactive are those of the source. The rule behind the calls is not given here.
Legend:
Cavia porcellus [1] = species: Cavia porcellus; test: Tested for contraction of guinea pig vas deferens at 37 degree C; More potent than or equal to ATP; assay type: functional
Oryctolagus cuniculus [2] = species: Oryctolagus cuniculus; test: Tested for relaxation of carbachol-contracted rabbit mesenteric artery at 37 degree C; Significantly more potent than 2MeSATP; assay type: functional
Cavia porcellus [3] = species: Cavia porcellus; test: Tested for relaxation of carbachol-contracted guinea pig taenia coli at 37 degree C; Significantly more potent than ATP; assay type: functional
Oryctolagus cuniculus [4] = species: Oryctolagus cuniculus; test: Tested for relaxation of carbachol-contracted rabbit aorta at 37 degree C; Significantly more potent than 2MeSATP; assay type: functional
[5] = Agonism at turkey erythrocyte P2Y receptor.; assay type: functional, Meleagris gallopavo
Method in brief: (§1)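 Turkey erythrocytes labeled 18–24 h at 37 °C with 2-[3H]myo-inositol in inositol-free DMEM; ghosts made by hypotonic lysis (5 mM Na phosphate pH 7.4, 5 mM MgCl2, 1 mM EGTA). PLC assay: ~175 μg protein ghosts, 1 μM GTPγS, Hepes pH 7.0 medium with 424 μM CaCl2, 2 mM EGTA; 5 min, 30 °C; total [3H]inositol phosphates by anion exchange; K0.5 averaged from 3–8 curves.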

Cavia porcellus [6] = species: Cavia porcellus; test: Tested for contraction of guinea pig isolated urinary bladder detrusor muscle at 37 degree C; Potency equal to ATP; assay type: functional; settings: Muscle tissue
Oryctolagus cuniculus [7] = species: Oryctolagus cuniculus; test: Tested for contraction of rabbit saphenous artery produced by 1 uM alpha,beta-MeATP at 37 degree C; Not active; assay type: functional
Cavia porcellus [8] = species: Cavia porcellus; test: Tested for relaxation of carbachol-contracted guinea pig taenia coli at 37 degree C; Potency equal to ATP; assay type: functional
Oryctolagus cuniculus [9] = species: Oryctolagus cuniculus; test: Tested for relaxation of carbachol-contracted rabbit mesenteric artery at 37 degree C; Less potent or equal to 2MeSATP; assay type: functional
Oryctolagus cuniculus [10] = species: Oryctolagus cuniculus; test: Tested for relaxation of carbachol-contracted rabbit aorta at 37 degree C; More potent or equal to 2MeSATP; assay type: functional
Cavia porcellus [11] = species: Cavia porcellus; test: Tested for contraction of guinea pig vas deferens at 37 degree C; Less potent than or equal to ATP; assay type: functional
Cavia porcellus [12] = species: Cavia porcellus; test: Tested for contraction of guinea pig isolated urinary bladder detrusor muscle at 37 degree C; 100 times more potent than ATP; assay type: functional; settings: Muscle tissue
Oryctolagus cuniculus [13] = species: Oryctolagus cuniculus; test: Tested for contraction of rabbit saphenous artery produced by 1 uM alpha,beta-MeATP at 37 degree C; assay type: functional
Cavia porcellus [14] = species: Cavia porcellus; test: Tested for contraction of guinea pig vas deferens at 37 degree C; Significantly more potent than ATP; assay type: functional
Cavia porcellus [15] = species: Cavia porcellus; test: Tested for contraction of guinea pig isolated urinary bladder detrusor muscle at 37 degree C; Not active; assay type: functional; settings: Muscle tissue
Oryctolagus cuniculus [16] = species: Oryctolagus cuniculus; test: Tested for relaxation of carbachol-contracted rabbit mesenteric artery at 37 degree C; Not active; assay type: functional
Cavia porcellus [17] = species: Cavia porcellus; test: Tested for contraction of guinea pig vas deferens at 37 degree C; Not active; assay type: functional
Cavia porcellus [18] = species: Cavia porcellus; test: Tested for relaxation of carbachol-contracted guinea pig taenia coli at 37 degree C; Significantly less potent than ATP; assay type: functional
Oryctolagus cuniculus [19] = species: Oryctolagus cuniculus; test: Tested for relaxation of carbachol-contracted rabbit aorta at 37 degree C; Not active; assay type: functional
Cavia porcellus [20] = species: Cavia porcellus; test: Tested for contraction of guinea pig isolated urinary bladder detrusor muscle by 1 uM alpha,beta-MeATP at 37 degree C; Not active; assay type: functional; settings: Muscle tissue
Oryctolagus cuniculus [21] = species: Oryctolagus cuniculus; test: Tested for relaxation of carbachol-contracted rabbit mesenteric artery at 37 degree C; Significantly less potent than 2MeSATP; assay type: functional
Oryctolagus cuniculus [22] = species: Oryctolagus cuniculus; test: Tested for relaxation of carbachol-contracted rabbit mesenteric artery at 37 degree C; More potent than or equal to 2MeSATP; assay type: functional
Meleagris gallopavo = test: Tested for stimulation of production of inositol phosphate in turkey erythrocyte membrane; Not active; assay type: functional; method in brief: as §1
Oryctolagus cuniculus [23] = species: Oryctolagus cuniculus; test: Tested for relaxation of carbachol-contracted rabbit mesenteric artery at 37 degree C; Potency equal to 2MeSATP; assay type: functional
Cavia porcellus [24] = species: Cavia porcellus; test: Tested for relaxation of carbachol-contracted guinea pig taenia coli at 37 degree C; More potent than or equal to ATP; assay type: functional
Cavia porcellus [25] = species: Cavia porcellus; test: Tested for contraction of guinea pig isolated urinary bladder detrusor muscle at 37 degree C; Less potent than or equal to ATP; assay type: functional; settings: Muscle tissue
Cavia porcellus [26] = species: Cavia porcellus; test: Tested for relaxation of carbachol-contracted guinea pig taenia coli at 37 degree C; Less potent than or equal to ATP; assay type: functional
Oryctolagus cuniculus [27] = species: Oryctolagus cuniculus; test: Tested for relaxation of carbachol-contracted rabbit aorta at 37 degree C; More potent than or equal to 2MeSATP; assay type: functional
Oryctolagus cuniculus [28] = species: Oryctolagus cuniculus; test: Tested for relaxation of carbachol-contracted rabbit aorta at 37 degree C; Potency equal to 2MeSATP; assay type: functional

With CCCCCCSc1nc(N)c2ncn(C3O[C@H](COP(=O)(O)OP(=O)(O)OP(=O)(O)O)[C@@H](O)[C@H]3O)c2n1 (some centres not stated) the Relative activity (Cavia porcellus [1]) was “Active”, the Relative activity (Oryctolagus cuniculus [2]) was 6.7 and the Relative activity (Cavia porcellus [3]) was 7.5. For the same compound, the Relative activity (Oryctolagus cuniculus [4]) was 6.7, the “K 0.5” value [5] was 5 nM and the Relative activity (Cavia porcellus [6]) was “Active”. The Relative activity (Oryctolagus cuniculus [7]) was “inactive”.

With Nc1ncnc2c1ncn2[C@@H]1O[C@H](COP(=O)(O)OP(=O)(O)O)[C@@H](O)[C@H]1O [ADENOSINE DIPHOSPHATE] the Relative activity (Cavia porcellus [8]) was “Active”, the Relative activity (Oryctolagus cuniculus [9]) was 5.2 and the “K 0.5” value [5] was 8000 nM. The Relative activity (Cavia porcellus [6]) was “Active”, the Relative activity (Oryctolagus cuniculus [10]) was 5.2 and the Relative activity (Cavia porcellus [11]) was “Partially active”. The Relative activity (Oryctolagus cuniculus [7]) was “inactive”.

C=CCCCCSc1nc(N)c2ncn(C3O[C@H](COP(=O)(O)OP(=O)(O)O)[C@@H](O)[C@H]3O)c2n1 (some centres not stated) showed a Relative activity (Cavia porcellus [3]) of 8.1 and a K 0.5 [5] of 4 nM.

For N#CCCCCCCSc1nc(N)c2ncn(C3O[C@H](COP(=O)(O)OP(=O)(O)OP(=O)(O)O)[C@@H](O)[C@H]3O)c2n1 (some centres not stated), the Relative activity (Cavia porcellus [12]) was “Active”, the Relative activity (Oryctolagus cuniculus [2]) was 6.9 and the Relative activity (Cavia porcellus [3]) was 8.6. The Relative activity (Oryctolagus cuniculus [13]) was 9.2%, the Relative activity (Oryctolagus cuniculus [4]) was 7 and the “K 0.5” value [5] was 10 nM. For the same compound, the Relative activity (Cavia porcellus [14]) was “Active”.

With C=CCCCCSc1nc(NC)c2ncn(C3O[C@H](COP(=O)(O)O)[C@@H](O)[C@H]3O)c2n1 (some centres not stated) the Relative activity (Cavia porcellus [15]) was “inactive”, the Relative activity (Oryctolagus cuniculus [16]) was “inactive” and the Relative activity (Oryctolagus cuniculus [13]) was 6.7%. The “K 0.5” value [5] was >100000 nM, the Relative activity (Cavia porcellus [17]) was “inactive” and the Relative activity (Cavia porcellus [18]) was “Partially active”. The Relative activity (Oryctolagus cuniculus [19]) was “inactive”.

In the case of CNc1ncnc2c1ncn2[C@@H]1O[C@H](COP(=O)(O)OP(=O)(O)OP(=O)(O)O)[C@@H](O)[C@H]1O, the Relative activity (Cavia porcellus [8]) is reported as 5.8, the Relative activity (Oryctolagus cuniculus [16]) is reported as “inactive” and the “K 0.5” value [5] is reported as 19000 nM. For the same compound, the Relative activity (Cavia porcellus [17]) was “inactive”, the Relative activity (Cavia porcellus [20]) was “inactive” and the Relative activity (Oryctolagus cuniculus [21]) was “Partially active”. For the same compound, the Relative activity (Oryctolagus cuniculus [7]) was “inactive”.

In the case of C=CCCCCSc1nc(N)c2ncn(C3O[C@H](COP(=O)(O)O)[C@@H](O)[C@H]3O)c2n1 (some centres not stated), the Relative activity (Cavia porcellus [15]) is reported as “inactive”, the Relative activity (Cavia porcellus [8]) is reported as 5 and the Relative activity (Oryctolagus cuniculus [4]) is reported as 7. The “K 0.5” value [5] was 328 nM, the Relative activity (Cavia porcellus [17]) was “inactive” and the Relative activity (Oryctolagus cuniculus [22]) was 6.3. The Relative activity (Oryctolagus cuniculus [7]) was “inactive”.

In the case of Nc1ncnc2c1ncn2[C@@H]1O[C@H](CO)[C@@H](O)[C@H]1O [ADENOSINE], the Relative activity (Cavia porcellus [15]) is reported as “inactive”, the “K 0.5” value (Meleagris gallopavo) is reported as “inactive” and the Relative activity (Cavia porcellus [17]) is reported as “inactive”. It also gave a Relative activity (Oryctolagus cuniculus [23]) of 6, a Relative activity (Cavia porcellus [18]) of 3.9 and a Relative activity (Oryctolagus cuniculus [22]) of 5.7. The Relative activity (Oryctolagus cuniculus [7]) was “inactive”.

For C=CCCCCSc1nc(NC)c2ncn(C3O[C@H](COP(=O)(O)OP(=O)(O)OP(=O)(O)O)[C@@H](O)[C@H]3O)c2n1 (some centres not stated), the Relative activity (Cavia porcellus [24]) was 7.2, the Relative activity (Oryctolagus cuniculus [13]) was 1.5% and the “K 0.5” value [5] was 26 nM. The Relative activity (Cavia porcellus [17]) was “inactive”, the Relative activity (Oryctolagus cuniculus [22]) was 5.6 and 6 and the Relative activity (Cavia porcellus [25]) was “Partially active”.

For N#CCCCCCCSc1nc(N)c2ncn(C3O[C@H](COP(=O)(O)O)[C@@H](O)[C@H]3O)c2n1 (some centres not stated), the Relative activity (Cavia porcellus [15]) was “inactive”, the Relative activity (Oryctolagus cuniculus [13]) was 4.5% and the “K 0.5” value [5] was 37000 nM. The Relative activity (Cavia porcellus [17]) was “inactive”, the Relative activity (Cavia porcellus [26]) was 4.4 and the Relative activity (Oryctolagus cuniculus [22]) was 6.2.

For Nc1nc(SC2CCCCC2)nc2c1ncn2C1O[C@H](COP(=O)(O)OP(=O)(O)OP(=O)(O)O)[C@@H](O)[C@H]1O (some centres not stated), the Relative activity (Cavia porcellus [1]) was “Active”, the Relative activity (Oryctolagus cuniculus [27]) was 6.3 and the Relative activity (Cavia porcellus [3]) was 8. For the same compound, the “K 0.5” value [5] was 24 nM, the Relative activity (Cavia porcellus [6]) was “Active” and the Relative activity (Oryctolagus cuniculus [22]) was 5.9. For the same compound, the Relative activity (Oryctolagus cuniculus [7]) was “inactive”.

For Nc1ncnc2c1ncn2[C@@H]1O[C@H](COP(=O)(O)O)[C@@H](O)[C@H]1O [ADENOSINE PHOSPHATE], the Relative activity (Cavia porcellus [15]) was “inactive”, the Relative activity (Oryctolagus cuniculus [9]) was 5 and the Relative activity (Oryctolagus cuniculus [28]) was 4.8. The “K 0.5” value (Meleagris gallopavo) was “inactive”, the Relative activity (Cavia porcellus [17]) was “inactive” and the Relative activity (Cavia porcellus [18]) was “Partially active”. The Relative activity (Oryctolagus cuniculus [7]) was “inactive”.

Reference: ChEMBL document CHEMBL1127060 (1993)
